Experimental data: ChEMBL document CHEMBL1777800, “Novel diarylheptanoids as inhibitors of TNF-α production” (Bioorg Med Chem Lett, 2011)
Calls of active or inactive are those of the source. The rule behind the calls is not given here.

Assays:
[1] = system: Blood; experiment: Antiinflammatory activity in human whole blood assessed as inhibition of LPS-induced TNFalpha production at 10 uM treated for 30 mins followed by 5 hrs LPS challenge by ELISA-based WBCCS assay; format: functional
Procedure, shortened: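 Human whole blood cells exposed to compound 30 min, then LPS-stimulated; supernatants collected after 5 h and TNF-α determined by ELISA; expressed as percent inhibition.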

[2] = system: PBMC; experiment: Antiinflammatory activity in human PBMC assessed as inhibition of LPS-induced TNFalpha production treated for 30 mins followed by 5 hrs LPS challenge by ELISA assay; format: functional, cell-based
Procedure, shortened: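 Human PBMC pre-treated with compound (0.03–100 µM) for 30 min, then LPS-stimulated 5 h; TNF-α measured. Controls: DMSO vehicle with LPS, unstimulated cells, rolipram standard. Mean ± S.E.M. of three experiments; IC50 from concentration–response.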

[3] = system: Mus musculus; experiment: Antiinflammatory activity in BALB/c mouse assessed as inhibition of LPS-induced TNFalpha production in plasma at 100 mg/kg, po by ELISA; format: functional
Procedure, shortened: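 BALB/c mice dosed orally, vehicle 0.5% carboxymethylcellulose, rolipram as standard; LPS given 1 h later. Blood drawn 1.5 h after LPS; plasma TNF-α quantified by ELISA.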

[4] = system: PBMC; experiment: Cytotoxicity against human PBMC by MTS assay; format: cell-based
Procedure, shortened: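 Viability of human PBMC determined by MTS across the concentrations tested in the LPS-stimulated TNF-α assay.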

Compound | inhibition at 10 µM [1] | further results
Cc1cccc(CCC(=O)CC(O)CCc2cccnc2)c1 (stereo not drawn) | 11% | 
O=C(CCc1ccc2c(c1)OCO2)CC(O)CCc1cccnc1 (stereo not drawn) | 41% | 
COc1ccc(CCC(=O)CC(O)CCc2cccnc2)c(OC)c1 (stereo not drawn) | 22% | 
O=C(CCc1ccc(Cl)cc1)CC(O)CCc1cccnc1 (stereo not drawn) | 16% | 
Cc1cccc(CCC(=O)/C=C/CCc2cccnc2)c1 | 25% | 
COc1ccc(COc2ccc(CCC(=O)CC(O)CCc3cccnc3)cc2OC)cc1 (stereo not drawn) | 2% | 
COc1cc(/C=C/C(=O)CC(=O)/C=C/c2ccc(O)c(OC)c2)ccc1O [CURCUMIN] |  | IC50 [2]: 2.71 µM; inhibition [3]: inactive
CN(C)c1ccc(CCC(=O)/C=C/CCc2cccnc2)cc1 | 32% | 
COc1ccc(COc2ccc(CCC(=O)/C=C/CCc3cccnc3)cc2OC)cc1 | 40% | IC50 [4]: > 100 µM; IC50 ([2]; read-out: IC50): 24.1 µM; inhibition in vivo at 100 mg/kg [3]: 75%
COc1ccc(CCC(=O)/C=C/CCc2cccnc2)c(OC)c1 | 56% | IC50 [4]: 38 µM; inhibition [2]: Dose-dependent effect; IC50 ([2]; read-out: IC50): 2 µM; inhibition in vivo at 100 mg/kg [3]: 79%
COc1cccc(CCC(=O)/C=C/CCc2cccnc2)c1OC | 33% | 
COc1ccc(OC)c(CCC(=O)/C=C/CCc2cccnc2)c1 | 0% | 
COc1cccc(CCC(=O)CC(O)CCc2cccnc2)c1OC (stereo not drawn) | 10% | 
O=C(/C=C/CCc1cccnc1)CCc1ccc(F)cc1 | 35% | 
O=C(CCc1ccccc1)CC(O)CCc1cccnc1 (stereo not drawn) | 3% | 
O=C(/C=C/CCc1cccnc1)CCc1ccccc1 | 0% | 
COc1ccc(OC)c(CCC(=O)CC(O)CCc2cccnc2)c1 (stereo not drawn) | 0% | 
COc1ccc(COc2cc(CCC(=O)CC(O)CCc3cccnc3)ccc2OC)cc1 (stereo not drawn) | 44% | IC50 [4]: > 100 µM; IC50 ([2]; read-out: IC50): 5.7 µM; inhibition in vivo at 100 mg/kg [3]: 71%
O=C(CCc1ccc(F)cc1)CC(O)CCc1cccnc1 (stereo not drawn) | 34% | 
COc1ccc(COc2cc(CCC(=O)/C=C/CCc3cccnc3)ccc2OC)cc1 | 19% | 
COc1ccc(CCC(=O)CC(O)CCc2cccnc2)cc1OC (stereo not drawn) | 18% | 
COc1ccc(CCC(=O)/C=C/CCc2cccnc2)cc1OC | 56% | IC50 [4]: 80 µM; inhibition [2]: Dose-dependent effect; IC50 ([2]; read-out: IC50): 2.5 µM; inhibition in vivo at 100 mg/kg [3]: 50%
COc1cc(CCC(=O)/C=C/CCc2cccnc2)cc(OC)c1OC | 23% | 
N#Cc1ccc(CCC(=O)CC(O)CCc2cccnc2)cc1 (stereo not drawn) | 35% | 
O=C(CC(O)CCc1cccnc1)/C(=C\CCc1cccnc1)Cc1ccc(Cl)cc1 (stereo not drawn) | 32% | 
CN(C)c1ccc(CCC(=O)CC(O)CCc2cccnc2)cc1 (stereo not drawn) | 0% | 
N#Cc1ccc(CCC(=O)/C=C/CCc2cccnc2)cc1 | 9% | 
COc1cc(CCC(=O)CC(O)CCc2cccnc2)cc(OC)c1OC (stereo not drawn) | 12% | 
